Laboratory results from ChEMBL document CHEMBL1148623, “Synthesis and activity of 1,3,5-triphenylimidazolidine-2,4-diones and 1,3,5-triphenyl-2-thioxoimidazolidin-4-ones: characterization of new CB1 cannabinoid receptor inverse agonists/antagonists” (J Med Chem, 2006).

Tests used:
[1] = target: T1, Cannabinoid receptor 1 (Homo sapiens, UniProt P21554); assay: Potency at human CB1 receptor in a [35S]GTP-gamma-S functional assay
[2] = target: T2, Fatty-acid amide hydrolase 1 (Rattus norvegicus) (UniProt P97612); assay: Inhibition of FAAH in rat brain homogenates at 10 uM; assay type: tissue-based
T2 sequence (whole entry): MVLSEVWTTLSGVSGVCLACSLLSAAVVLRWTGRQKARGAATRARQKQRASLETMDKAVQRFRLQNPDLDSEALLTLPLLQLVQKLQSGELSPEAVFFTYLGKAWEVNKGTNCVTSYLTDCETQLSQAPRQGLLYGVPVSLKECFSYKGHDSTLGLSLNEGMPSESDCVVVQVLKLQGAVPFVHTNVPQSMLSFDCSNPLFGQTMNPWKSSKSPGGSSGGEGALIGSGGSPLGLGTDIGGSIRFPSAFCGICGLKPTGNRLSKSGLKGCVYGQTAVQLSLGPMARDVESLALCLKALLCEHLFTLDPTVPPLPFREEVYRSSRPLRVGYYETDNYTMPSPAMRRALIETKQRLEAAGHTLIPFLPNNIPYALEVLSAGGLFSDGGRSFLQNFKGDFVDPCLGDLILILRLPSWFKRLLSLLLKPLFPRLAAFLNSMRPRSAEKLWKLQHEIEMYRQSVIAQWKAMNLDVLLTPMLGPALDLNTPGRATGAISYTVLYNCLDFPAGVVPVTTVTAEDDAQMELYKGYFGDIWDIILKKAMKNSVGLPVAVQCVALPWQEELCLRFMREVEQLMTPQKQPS
Procedure, shortened: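 FAAH activity in adult rat brain membranes, prepared by homogenization in HEPES pH 7.0 and repeated centrifugation at 36 000 g. Compound at 10 µM incubated with [3H]-anandamide (2 µM final) in Tris-HCl pH 7.6, EDTA, 0.1% BSA for 10 min at 37 °C. Stopped on ice with chloroform/methanol; radioactivity in the aqueous methanol phase counted. Blanks without homogenate.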

[3] = target: T1, Cannabinoid receptor 1
[4] = target: Cannabinoid receptor 1 (Rattus norvegicus, UniProt P20272); assay: Displacement of [3H]SR141716A from CB1 receptor in rat cerebellum; assay type: tissue-based
Chain of Cannabinoid receptor 1 (Rattus norvegicus, UniProt P20272) (P20272 whole entry): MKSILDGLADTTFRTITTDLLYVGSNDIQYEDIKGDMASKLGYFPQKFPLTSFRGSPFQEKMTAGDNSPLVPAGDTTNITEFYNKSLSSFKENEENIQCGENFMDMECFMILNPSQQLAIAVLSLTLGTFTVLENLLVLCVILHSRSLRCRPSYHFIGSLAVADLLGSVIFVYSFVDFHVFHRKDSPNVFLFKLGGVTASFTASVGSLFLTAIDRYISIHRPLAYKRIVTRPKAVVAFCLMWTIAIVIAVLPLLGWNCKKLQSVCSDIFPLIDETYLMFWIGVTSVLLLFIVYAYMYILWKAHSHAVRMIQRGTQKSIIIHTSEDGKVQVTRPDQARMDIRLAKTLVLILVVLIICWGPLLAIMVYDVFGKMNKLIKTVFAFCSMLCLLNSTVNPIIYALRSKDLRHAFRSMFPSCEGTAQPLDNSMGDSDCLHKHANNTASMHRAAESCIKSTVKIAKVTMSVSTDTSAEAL
Procedure, shortened: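 40 µg protein; Tris-HCl pH 7.4 buffer with 0.5% BSA; 1 h at 30 °C. Compound at varying concentrations; nonspecific binding with 10 µM HU-210. IC50 by nonlinear regression, converted to Ki by Cheng-Prusoff. Mean ± SEM of at least four experiments in duplicate.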

[5] = target: Cannabinoid receptor 1 (Rattus norvegicus) (UniProt P20272); assay: Potency at rat CB1 receptor in a [35S]GTPgammaS functional assay at 10 uM; conditions: filed as antagonist
Chain of Cannabinoid receptor 1 (Rattus norvegicus) (P20272 whole entry): as above
Procedure, shortened: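 [35S]-GTPγS binding in rat cerebellum homogenate, 40 µg protein. Buffer: Tris-HCl pH 7.4 with 100 mM NaCl, 0.1% BSA and 20 µM GDP. Compound at 10 µM; 0.05 nM [35S]-GTPγS final; 1 h at 30 °C. Filtered on GF/B and counted. Nonspecific binding with 100 µM Gpp(NH)p. Mean ± SEM of at least three experiments in duplicate.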

[6] = target: Cannabinoid receptor 2 (Homo sapiens) (UniProt P34972); assay: Displacement of [3H]CP-55940 from human CB2 receptor expressed in CHO cells at 10 uM; assay type: cell-based
Chain of Cannabinoid receptor 2 (Homo sapiens) (P34972 whole entry): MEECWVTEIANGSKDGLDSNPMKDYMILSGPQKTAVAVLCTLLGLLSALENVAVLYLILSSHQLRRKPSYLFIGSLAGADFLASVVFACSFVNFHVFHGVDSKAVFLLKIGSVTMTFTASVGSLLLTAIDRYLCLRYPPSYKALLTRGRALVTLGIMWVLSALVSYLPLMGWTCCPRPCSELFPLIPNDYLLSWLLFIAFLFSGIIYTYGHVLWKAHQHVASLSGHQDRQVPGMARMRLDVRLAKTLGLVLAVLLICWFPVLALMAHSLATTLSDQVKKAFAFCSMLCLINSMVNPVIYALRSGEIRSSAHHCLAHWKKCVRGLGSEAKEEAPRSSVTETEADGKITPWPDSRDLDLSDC
Procedure, shortened: (§1)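 Radioligand competition on membranes from CHO cells stably transfected with human CB1 or CB2. Radioligands at 1 nM: [3H]-SR141716A for hCB1, [3H]-CP-55,940 for hCB2. Compound screened at 10 µM. 40 µg membrane protein; Tris-HCl pH 7.4 buffer with MgCl2, EDTA, 0.5% BSA; 1 h at 30 °C. Filtered on PEI-treated GF/B filters and counted. Nonspecific binding with 10 µM HU-210. Result given as % displacement.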

[7] = target: T1, Cannabinoid receptor 1; assay: Displacement of [3H]SR141716A from human CB1 receptor expressed in CHO cells at 10 uM; assay type: cell-based; procedure, shortened: as §1

T1 sequence (P21554 whole entry): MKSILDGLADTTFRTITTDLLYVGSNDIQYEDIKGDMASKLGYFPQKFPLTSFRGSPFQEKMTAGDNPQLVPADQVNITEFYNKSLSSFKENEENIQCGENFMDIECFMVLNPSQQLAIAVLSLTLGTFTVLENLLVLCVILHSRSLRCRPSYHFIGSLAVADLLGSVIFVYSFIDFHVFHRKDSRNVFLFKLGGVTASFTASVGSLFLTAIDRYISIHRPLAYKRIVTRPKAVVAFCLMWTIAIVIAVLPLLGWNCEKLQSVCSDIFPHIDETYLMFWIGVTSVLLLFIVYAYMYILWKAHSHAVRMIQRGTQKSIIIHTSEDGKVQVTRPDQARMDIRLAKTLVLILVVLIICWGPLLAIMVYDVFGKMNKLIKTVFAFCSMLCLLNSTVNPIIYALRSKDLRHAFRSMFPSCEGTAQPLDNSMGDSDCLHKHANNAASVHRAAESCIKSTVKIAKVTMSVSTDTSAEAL

| SMILES | EC50 [1] [nM] | inhibition [2] [%] | Ki [3] [nM] | Ki [4] [nM] | Activity [5] | Activity [6] [%] | Activity [7] [%] |
| --- | --- | --- | --- | --- | --- | --- | --- |
| O=C1C(c2ccc(Br)cc2)N(c2ccc(Cl)cc2)C(=O)N1c1ccc(Cl)cc1 (stereo not given) | 1230 | 15.4 | 905 | 1740 | Antagonist | < 20 | 79.1 |
| O=C1NC(=S)N(c2ccccc2)C1c1ccccc1 (stereo not given) | – | – | – | – | – | < 10 | < 10 |
| O=C1NC(=O)N(c2ccc(I)cc2)C1c1ccccc1 (stereo not given) | – | – | – | – | – | < 10 | < 20 |
| O=C1C(c2ccc(Br)cc2)N(c2ccccc2)C(=S)N1c1ccccc1 (stereo not given) | – | 19.1 | 6310 | – | – | < 10 | 85.1 |
| O=C1NC(=O)N(c2ccccc2)C1c1ccc(Br)cc1 (stereo not given) | – | – | – | – | – | < 10 | < 15 |
| CCCCCCCN1C(=O)C(c2ccccc2)N(c2ccccc2)C1=O (stereo not given) | – | – | – | – | – | < 10 | – |
| O=C1NC(=O)N(c2ccc(Br)cc2)C1c1ccccc1 (stereo not given) | – | – | – | – | – | < 10 | 25.2 |
| O=C(c1ccccc1)N1C(=O)C(c2ccccc2)N(c2ccccc2)C1=O (stereo not given) | – | – | – | – | – | < 10 | < 10 |
| O=C1NC(=O)N(c2ccc(Br)cc2)C1c1ccc(Br)cc1 (stereo not given) | – | – | – | – | – | < 10 | < 15 |
| O=C1C(c2ccccc2)N(c2ccc(Br)cc2)C(=S)N1c1ccc(Br)cc1 (stereo not given) | 1620 | < 10 | 1450 | – | – | < 15 | 100 |
| O=C1NC(=O)N(c2ccccc2)C1c1ccccc1 (stereo not given) | – | – | – | – | – | < 10 | < 10 |
| O=C1NC(=O)N(c2ccc(Cl)cc2)C1c1ccc(Br)cc1 (stereo not given) | – | – | – | – | – | < 10 | < 15 |
| Cc1ccc(N2C(=O)C(c3ccccc3)N(c3ccc(C)cc3)C2=S)cc1 (stereo not given) | – | < 10 | 4970 | – | – | < 20 | 80.1 |
| O=C1C(c2ccccc2)N(c2cccc(Cl)c2)C(=O)N1c1cccc(Cl)c1 (stereo not given) | 936 | < 10 | 2110 | – | – | 32.1 | 76 |
| COc1ccc(N2C(=O)NC(=O)C2c2ccccc2)cc1 (stereo not given) | – | – | – | – | – | < 10 | < 10 |
| O=C1NC(=O)N(c2ccc(Cl)cc2)C1c1ccccc1 (stereo not given) | – | – | – | – | – | < 10 | < 15 |
| O=C1C(c2ccccc2)N(c2cccc(I)c2)C(=S)N1c1cccc(I)c1 (stereo not given) | 461 | 17.4 | 692 | – | – | < 15 | 81.2 |

| SMILES | EC50 [1] [nM] | inhibition [2] [%] | Ki [3] [nM] | Ki [4] [nM] | Activity [5] | Activity [6] [%] | Activity [7] [%] |
| --- | --- | --- | --- | --- | --- | --- | --- |
| COc1ccc(N2C(=O)C(c3ccccc3)N(c3ccc(OC)cc3)C2=O)cc1 (stereo not given) | – | < 10 | 6460 | – | – | 31.4 | 57.8 |
| O=C1C(c2ccccc2)N(c2ccc(Cl)c(Cl)c2)C(=S)N1c1ccc(Cl)c(Cl)c1 (stereo not given) | – | 22.9 | 2000 | – | – | < 10 | 78.7 |
| CCCCCN1C(=O)C(c2ccccc2)N(c2ccccc2)C1=O (stereo not given) | – | – | – | – | – | < 10 | 41.1 |
| O=C1C(c2ccccc2)N(C2CCCCC2)C(=O)N1C1CCCCC1 (stereo not given) | – | – | – | – | – | – | 25 |
| O=C1C(c2ccc(Cl)cc2)N(c2ccccc2)C(=O)N1c1ccccc1 (stereo not given) | – | 13.7 | 6660 | – | – | < 15 | 60.2 |
| O=C1C(c2ccccc2)N(c2ccc(O)cc2)C(=S)N1c1ccc(O)cc1 (stereo not given) | – | 31.5 | – | – | – | < 10 | < 20 |
| CCCCCCC(C)(C)c1cc(O)c2c(c1)OC(C)(C)[C@@H]1CC=C(CO)C[C@@H]21 | 0.6 | – | 18.6 | 2.75 | – | – | – |
| O=C1C(c2ccc(Br)cc2)N(c2ccccc2)C(=O)N1c1ccccc1 (stereo not given) | – | 14.5 | 4030 | – | – | < 15 | 75.4 |
| O=C1C(c2ccccc2)N(c2ccccc2)C(=O)N1c1ccccc1 (stereo not given) | – | < 10 | 6300 | – | – | < 10 | 57.1 |
| CCCCCC(=O)N1C(=O)C(c2ccccc2)N(c2ccccc2)C1=O (stereo not given) | – | – | – | – | – | < 10 | < 10 |
| O=C1C(c2ccccc2)N(c2ccc(Br)cc2)C(=O)N1c1ccc(Br)cc1 (stereo not given) | 195 | < 10 | 243 | 311 | Antagonist | 35.6 | 102 |
| O=C1C(c2ccc(Cl)cc2)N(c2cccc(Cl)c2)C(=O)N1c1cccc(Cl)c1 (stereo not given) | – | < 10 | 3310 | – | – | 24.8 | 67.4 |
| O=C1C(c2ccccc2)N(c2ccc(Cl)cc2)C(=S)N1c1ccc(Cl)cc1 (stereo not given) | 2100 | 11.4 | 2160 | – | – | < 10 | 93.7 |
| O=C1C(c2ccccc2)N(c2ccccc2)C(=S)N1c1ccccc1 (stereo not given) | – | 11.8 | > 8000 | – | – | < 10 | 61.7 |
| COc1ccc(N2C(=O)C(c3ccccc3)N(c3ccc(OC)cc3)C2=S)cc1 (stereo not given) | – | < 10 | 7030 | – | – | < 20 | 65.6 |
| O=C1C(c2ccc(Cl)cc2)N(c2ccc(Cl)cc2)C(=O)N1c1ccc(Cl)cc1 (stereo not given) | 1110 | < 10 | 1880 | 2620 | Antagonist | 28.1 | 71.6 |
| O=C1C(c2ccccc2)N(c2ccc(Cl)cc2)C(=O)N1c1ccc(Cl)cc1 (stereo not given) | 309 | < 10 | 353 | 247 | Antagonist | 21.6 | 101 |
